MIC data for 15 compounds are collected here from ChEMBL document CHEMBL1817589, “Synthesis and antibacterial activity of C2-symmetric binaphthyl scaffolded amino acid derivatives” (2011).

≈ marks a conversion by molar mass, not a printed value. Some results are limits rather than exact numbers.

The subject of assay [1] is Staphylococcus aureus. The assay is described as follows: Antibacterial activity against Staphylococcus aureus. Type of assay: functional.
For assay [2], the system named is Staphylococcus aureus. The assay is described as follows: Antibacterial activity against vancomycin-sensitive Staphylococcus aureus ATCC 6538P. Type of assay: functional.
Assay [3] concerns Enterococcus faecium. In words: Antibacterial activity against vancomycin-sensitive Enterococcus faecium isolate 987.
Assay [4] deals with Enterococcus faecium. The assay is described as follows: Antibacterial activity against vancomycin-resistant Enterococcus faecium isolate 243. Type of assay: functional. In outline: (§1)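 Wild-type and clinical E. faecium isolates were grown in Enterococcosal broth. Overnight stationary-phase cultures were diluted 1:1000 into fresh medium and incubated with two-fold compound dilutions (seven concentrations) overnight at 37 °C in 96-well plates. The MIC was recorded as the […], and values were rounded.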

The test system of assay [5] is Enterococcus faecium. In words: Antibacterial activity against vancomycin-resistant Enterococcus faecium isolate 820. The class given is functional. In outline:
as §1

Assay [6] deals with Enterococcus faecium. In words: Antibacterial activity against vancomycin-resistant Enterococcus faecium isolate 449. Type of assay: functional. In outline:
as §1

Where [7] appears, read: Staphylococcus aureus, ATCC 6538P, read-out: MIC.
Setting [8] is: Enterococcus faecium, isolate 243, read-out: MIC.

`C=CCOc1ccc2ccccc2c1-c1c(OCC(=O)N[C@H](CCCCN)C(=O)N[C@H](CCCNC(=N)N)C(=O)N[C@@H](CC=C)C(=O)OCc2ccccc2)ccc2ccccc12` registered a minimum inhibitory concentration (MIC) against Staphylococcus aureus [1] of 2 µM (≈ 1.71 µg/mL).
Same read-out and setting: to `C=CCOc1ccc2ccccc2c1-c1c(OCCCC(=O)N[C@H](CCCNC(=N)N)C(=O)OCc2ccccc2)ccc2ccccc12` belongs 5 µM (≈ 3.29 µg/mL); to `C=CCc1cc2ccccc2c(-c2c(OC)c(CC(NC(C)=O)C(=O)N[C@H](CCCNC(=N)N)C(=O)N[C@@H](CC=C)C(=O)OC)cc3ccccc23)c1OC` (some centres undefined), 2 µM (≈ 1.5 µg/mL).
In the case of `NCCCC[C@@H](NC(=O)CCCOc1ccc2ccccc2c1-c1c(OCCCC(=O)N[C@H](CCCCN)C(=O)OCc2ccccn2)ccc2ccccc12)C(=O)OCc1ccccn1`, the MIC was 129 µM (≈ 116 µg/mL) in the assay with Staphylococcus aureus [2] (setting [7]); over 129 µM in the assay with Enterococcus faecium [3]; over 129 µM with Enterococcus faecium [4] (setting [8]); over 129 µM against Enterococcus faecium [5]; over 129 µM in the assay on Enterococcus faecium [6].
Take `N=C(N)NCCCC[C@@H](NC(=O)CCCOc1ccc2ccccc2c1-c1c(OCCCC(=O)N[C@H](CCCCNC(=N)N)C(=O)OCc2cccc3ccccc23)ccc2ccccc12)C(=O)OCc1cccc2ccccc12`: the MIC with Staphylococcus aureus [2] (setting [7]) was 7 µM (≈ 7.56 µg/mL); against Enterococcus faecium [3], over 108 µM; in the assay with Enterococcus faecium [4] (setting [8]) it was over 109 µM; in the assay on Enterococcus faecium [5] it was 54 µM (≈ 58.3 µg/mL); against Enterococcus faecium [6], 109 µM (≈ 118 µg/mL).
The corresponding values for `N=C(N)NCCC[C@@H](NC(=O)CCCOc1ccc2ccccc2c1-c1c(OCCCC(=O)N[C@H](CCCNC(=N)N)C(=O)OCc2ccccn2)ccc2ccccc12)C(=O)OCc1ccccn1` are 15 µM (≈ 14.3 µg/mL), over 122 µM, over 122 µM, over 122 µM and over 122 µM.
For `N=C(N)NCCC[C@@H](NC(=O)CCCOc1ccc2ccccc2c1-c1c(OCCCC(=O)N[C@H](CCCNC(=N)N)C(=O)NCc2ccccc2)ccc2ccccc12)C(=O)NCc1ccccc1`, in that order: 2 µM (≈ 1.9 µg/mL), 122 µM (≈ 116 µg/mL), 61 µM (≈ 57.9 µg/mL), 122 µM (≈ 116 µg/mL) and 61 µM (≈ 57.9 µg/mL).
For `NCCCC[C@@H](NC(=O)CCCOc1ccc2ccccc2c1-c1c(OCCCC(=O)N[C@H](CCCCN)C(=O)OCc2ccccc2)ccc2ccccc12)C(=O)OCc1ccccc1`, in that order: 4 µM (≈ 3.58 µg/mL), 129 µM (≈ 115 µg/mL), 129 µM (≈ 115 µg/mL), 65 µM (≈ 58.2 µg/mL) and 65 µM (≈ 58.2 µg/mL).
As to `COC(=O)[C@@H](CCCCN)NC(=O)CCCOc1ccc2ccccc2c1-c1c(OCCCC(=O)N[C@H](CCCCN)C(=O)OC)ccc2ccccc12`, the minimal inhibitory concentration (MIC) in the assay with Staphylococcus aureus [2] (setting [7]) was over 153 µM.
Consider `N=C(N)NCCCC[C@@H](NC(=O)CCCOc1ccc2ccccc2c1-c1c(OCCCC(=O)N[C@H](CCCCNC(=N)N)C(=O)OCc2ccccc2)ccc2ccccc12)C(=O)OCc1ccccc1`, for which the minimal inhibitory concentration (MIC) in the assay on Staphylococcus aureus [2] (setting [7]) was 4 µM (≈ 3.92 µg/mL); against Enterococcus faecium [3], 119 µM (≈ 117 µg/mL); in the assay with Enterococcus faecium [4] (setting [8]), 59 µM (≈ 57.8 µg/mL); in the assay on Enterococcus faecium [5], 59 µM (≈ 57.8 µg/mL); against Enterococcus faecium [6], 59 µM (≈ 57.8 µg/mL).
With `NCCCC[C@@H](NC(=O)CCCOc1ccc2ccccc2c1-c1c(OCCCC(=O)N[C@H](CCCCN)C(=O)OCc2cccc3ccccc23)ccc2ccccc12)C(=O)OCc1cccc2ccccc12`, the minimal inhibitory concentration (MIC) in the assay on Staphylococcus aureus [2] (setting [7]) is 7 µM (≈ 6.97 µg/mL); with Enterococcus faecium [3], 117 µM (≈ 116 µg/mL); in the assay on Enterococcus faecium [4] (setting [8]), over 117 µM; with Enterococcus faecium [5], 59 µM (≈ 58.7 µg/mL); against Enterococcus faecium [6] it was 117 µM (≈ 116 µg/mL).
As for `COC(=O)[C@@H](CCCNC(=N)N)NC(=O)CCCOc1ccc2ccccc2c1-c1c(OCCCC(=O)N[C@H](CCCNC(=N)N)C(=O)OC)ccc2ccccc12`, the results for the MIC in the assay with Staphylococcus aureus [2] (setting [7]), with Enterococcus faecium [5] and against Enterococcus faecium [6] were 18 µM (≈ 14.4 µg/mL), over 143 µM and over 143 µM, respectively.
Consider `N=C(N)NCCC[C@@H](NC(=O)CCCOc1ccc2ccccc2c1-c1c(OCCCC(=O)N[C@H](CCCNC(=N)N)C(=O)OCc2ccccc2)ccc2ccccc12)C(=O)OCc1ccccc1` (stereo in doubt; 21), for which the MIC came to 2 µM (≈ 1.9 µg/mL) in the assay on Staphylococcus aureus [2] (setting [7]); 31 µM (≈ 29.5 µg/mL) in the assay with Enterococcus faecium [3]; 61 µM (≈ 58 µg/mL) in the assay with Enterococcus faecium [4] (setting [8]); 31 µM (≈ 29.5 µg/mL) with Enterococcus faecium [5]; 31 µM (≈ 29.5 µg/mL) against Enterococcus faecium [6].
Regarding `Cl.Cl.N=C(N)NCCC[C@@H](NC(=O)CCCOc1ccc2ccccc2c1-c1c(OCCCC(=O)N[C@H](CCCNC(=N)N)C(=O)OCc2ccccc2)ccc2ccccc12)C(=O)OCc1ccccc1` (stereo in doubt; 22), the minimum inhibitory concentration (MIC) in the assay on Staphylococcus aureus [2] came out at 4 µM; against Enterococcus faecium [4], 31 µM.
Consider `CN[C@H](CC(C)C)C(=O)N[C@H]1C(=O)N[C@@H](CC(N)=O)C(=O)N[C@H]2C(=O)N[C@H]3C(=O)N[C@H](C(=O)N[C@H](C(=O)O)c4cc(O)cc(O)c4-c4cc3ccc4O)[C@H](O)c3ccc(c(Cl)c3)Oc3cc2cc(c3O[C@@H]2O[C@H](CO)[C@@H](O)[C@H](O)[C@H]2O[C@H]2C[C@](C)(N)[C@H](O)[C@H](C)O2)Oc2ccc(cc2Cl)[C@H]1O` [VANCOMYCIN], for which the MIC was 1 µM (≈ 1.45 µg/mL) in the assay on Staphylococcus aureus [2] (setting [7]); under 1 µM against Enterococcus faecium [3]; 1 µM (≈ 1.45 µg/mL) in the assay on Enterococcus faecium [4] (setting [8]); over 86 µM with Enterococcus faecium [5]; 43 µM (≈ 62.3 µg/mL) against Enterococcus faecium [6].
